Compound activity from PubChem.
This excerpt belongs to a sample that is enriched for hits.
H69AR growth 86K: proliferation blockers of H69AR lung cancer cells, primary screen, cell-based, human, 86K library. H69AR lung tumor viability, ATP luminescence, 72 h; active compounds read low. viability, % at 10 µM. actives 6% (n = 85,000). AID 598, 2007;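 active = viability at or below 40%; inactive = viability above 40%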;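 also: multidrug resistant small cell line overexpressing MRP-1 efflux transporter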
HUVEC inhibit: inhibitors of HUVEC proliferation, primary screen, cell-based, 384-well. CellTiter-Glo luminescence, 72 h; active compounds read low. viability, % at 10 µM (by protocol). actives 1.1% (n = 86,000);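 active = viability at or below 30%; inactive = viability above 30%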
bCat KO growth: primary screen for growth suppressors in beta-catenin knockout HCT116 cells (colon tumor, human); viability, % at 10 µM; HCT116 beta-catenin knockout viability, CellTiter-Glo, 60 h; active compounds read low; AID 818, 2007; actives 1.5% (n = 140,000);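 active = viability at or under a set limit, the compound median less 4 SD, cut at about 6% in these data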
Lung fibro prol: antiproliferative effect on LL 47 fibroblasts – human, LL 47 cells, CellTiter-Glo luminescence, primary screen. actives 1.1% (n = 85,000). LL 47 human lung fibroblast viability, ATP luminescence; active compounds read low. viability, % at 10 µM;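 active = viability at or below 50% in the single dose screen; inactive = viability above 50%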;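 also: compound exposure lasted 72 h before the ATP readout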
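Times – overnight cell rest, 72 h compound treatment at 37 °C · Test system – human lung fibroblast line LL 47, low passage · Amount – 1,150 cells in each well · Controls – cell-only wells, no compound · Doses – 0.1% DMSO in all compound wells · Measured by – CellTiter-Glo luminescence · Buffer or medium – IMEM plus 15% FBS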
PTEN del growth: growth suppression of PTEN-null HCT116, primary screen, cell-based, CellTiter-Glo. HCT116 PTEN-null viability, 60 h; active compounds read low. viability, % at 10 µM. actives 1.2% (n = 140,000);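 active = viability at or below a set limit, 4 SD under the median of all tested compounds, cut at about 3.7% in these data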;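 also: PTEN knockout HCT116 line with beta catenin targeted HCT116 as companion control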
Each line names hits and unclear results; the compound was inactive in the other large screens.

CCCCn1c(-c2ccco2)nc2ccccc2c1=O	none
O=C(NCCc1ccccc1)c1cccc([N+](=O)[O-])c1	none (no result: H69AR growth 86K, HUVEC inhibit, Lung fibro prol)
O=C(Nc1ncc(Cc2ccc(SC(F)F)cc2)s1)c1ccc(OC(F)F)cc1	none (no result: H69AR growth 86K, HUVEC inhibit, Lung fibro prol)
CN(C1=C(NC(=O)c2ccccc2)C(=O)c2ccccc2C1=O)C1CCS(=O)(=O)C1 (configuration not stated)	bCat KO growth 2.7 (no result: H69AR growth 86K, HUVEC inhibit, Lung fibro prol)
O=C(/C=C/c1ccc(Br)cc1)NC1CCCCCC1	none (no result: H69AR growth 86K, HUVEC inhibit, Lung fibro prol)
Fc1ccc2c(Cl)c(-c3nnc(-c4cccs4)o3)sc2c1	H69AR growth 86K 12, Lung fibro prol 24
[O-][n+]1onc2c3ccnnc3ccc21	H69AR growth 86K 38
NNC(=O)Cn1c(SCc2ccccc2)nc2ccccc21	none
Cc1ccc(C2Nc3ccccc3C(=O)N2Cc2ccco2)cc1 (configuration not stated)	H69AR growth 86K 30
COc1ccc(NC(=O)Cn2nnc(-c3ccccc3NC(=O)c3ccco3)n2)cc1	H69AR growth 86K 4.3, HUVEC inhibit 21.4, Lung fibro prol 47.6
Oc1ccc(C=Nc2ccc3ncccc3c2)c(O)c1	bCat KO growth 1.9, PTEN del growth 1.7
Cc1[nH]n(C(C)(C)C)c(=O)c1Sc1ccc(Cl)cc1	none
C[n+]1ccn(CC(=O)c2ccc(Cl)cc2)c1	none (no result: H69AR growth 86K, HUVEC inhibit, Lung fibro prol)
Oc1ccc(Br)cc1-c1cc(-c2ccc(Cl)cc2)n[nH]1	HUVEC inhibit 8.1, bCat KO growth 3.7, Lung fibro prol 38.5, PTEN del growth 3.3
COc1ccccc1NC(=O)COc1ccc(/C=N/NC(=O)CSCc2cc(C)cc(C)c2)cc1	none (no result: H69AR growth 86K, HUVEC inhibit, Lung fibro prol)
Cc1ccc(-n2[nH]c3c4c(ccc3c2=O)C(=O)c2ccccc2C4=O)cc1	none (no result: H69AR growth 86K, HUVEC inhibit, Lung fibro prol)
CO/N=C\C(=N\Nc1ccc(OC)cc1)C(=O)c1ccccc1	H69AR growth 86K 27.5
O=C(CSc1ccc2c(c1)OCCO2)Nc1ccc(Cl)cn1	HUVEC inhibit 19
COc1ccc(CCCC(=O)Nc2ccc(F)cc2)cc1	none (no result: H69AR growth 86K, HUVEC inhibit, Lung fibro prol)
Cc1c(C(=O)NC2CCCc3ccccc32)oc2ccc(S(=O)(=O)N3CCCCC3)cc12 (configuration not stated)	none (no result: H69AR growth 86K, HUVEC inhibit, Lung fibro prol)
Cc1nn(-c2nc3ccccc3[nH]2)c(N)c1-c1ccccc1	H69AR growth 86K 20
COC(=O)c1ccc(COc2ccc(-c3nnn(CC(=O)NC(C)(C)C)n3)cc2)cc1	none (no result: H69AR growth 86K, HUVEC inhibit, Lung fibro prol)
CC(C)COc1ccc(-c2cc(C(=O)NN)[nH]n2)cc1	none (no result: H69AR growth 86K, HUVEC inhibit, Lung fibro prol)
CCOC(=O)N1CCN(c2cc3[nH]c(=S)[nH]c3cc2F)CC1	none
COC(=O)c1[nH]c2cc(C)ccc2c1NC(=O)CN1CCN(C(=O)c2ccco2)CC1	none
N#CCC(CNc1ncc(C(F)(F)F)cc1Cl)OC(=O)c1cccc([N+](=O)[O-])c1 (configuration not stated)	none (no result: H69AR growth 86K, HUVEC inhibit, Lung fibro prol)
Cc1cc(N/N=C/c2ccc(O)cc2O)nc(-c2ccccc2O)n1	bCat KO growth 5.9, PTEN del growth 2.7 (no result: H69AR growth 86K, HUVEC inhibit, Lung fibro prol)
COc1cccc(C(=O)Nc2ccc(N3CCN(Cc4ccccc4)CC3)cc2)c1	none
O=c1[nH][nH]c(-c2ccccc2O)c1C(C[N+](=O)[O-])c1ccccc1 (configuration not stated)	bCat KO growth 5.7 (no result: H69AR growth 86K, HUVEC inhibit, Lung fibro prol)
COC(=O)c1c(N2C(=O)[C@H]3[C@@H](C2=O)[C@]2(C(=O)Nc4c(C)cccc42)N2CCC[C@@H]32)sc(C)c1C	none (no result: H69AR growth 86K, HUVEC inhibit, Lung fibro prol)
COC(=O)c1[nH]c2ccc(Br)cc2c1NC(=O)CN1CCCc2ccccc21	H69AR growth 86K 21
CCCCn1nnnc1SCC(=O)N1CCOCC1	none
Cc1cc2oc3c(c(=O)c2cc1C)C(c1ccc(C(C)C)cc1)N(CCCN1CCOCC1)C3=O (configuration not stated)	none
Cc1cc(C(=O)Nc2cc(C)n(Cc3ccc(Cl)cc3)n2)no1	none
CN(C)CC/C=C1/c2ccccc2Sc2c(O)cc(Cl)cc21	H69AR growth 86K 6.3
O=C(c1coc(=O)c(Br)c1)N1CCCc2ccccc21	H69AR growth 86K -0.6
CCc1cccc(Nc2cc(C)nc3ncnn23)c1	none
O=C(CN1CCCN(S(=O)(=O)c2ccc(Br)cc2)CC1)Nc1ccc2cn[nH]c2c1	H69AR growth 86K 2.1 (no result: bCat KO growth, PTEN del growth)
CCN(CC)S(=O)(=O)c1ccc(Cl)c(C(=O)Nc2ccc(Cl)cc2[N+](=O)[O-])c1	none (no result: H69AR growth 86K, HUVEC inhibit, Lung fibro prol)
O=C1NC(=O)C2(COC(c3cccnc3)OC2)S1 (configuration not stated)	none (no result: H69AR growth 86K, HUVEC inhibit, Lung fibro prol)
COc1ccccc1-c1cc(C(=O)Nc2cc(C)nn2-c2ccccc2)no1	H69AR growth 86K 27
COc1cc(C(=O)N/N=C(\c2ccccc2)c2ccccn2)cc(OC)c1OC	bCat KO growth 4.8, PTEN del growth 3.8 (no result: H69AR growth 86K, HUVEC inhibit, Lung fibro prol)
CNC(=O)c1ccc(-c2sc3nc(N4CCOCC4)c4c(c3c2N)CC(C)(C)OC4)o1	none
O=C(CSc1nnc(-c2cccnc2)n1Cc1ccccc1)NCc1ccccc1	none
Cc1c(C(=O)NC2CCCc3ccccc32)oc2ccc(S(=O)(=O)N3CCOCC3)cc12 (configuration not stated)	H69AR growth 86K 38
Nn1c(N2CCCCC2)nc2ccccc21	none
O=c1c2cc(F)ccc2[nH]c(=S)n1CCCN1CCOCC1	none
O=C(N/N=C/c1cccc(C(F)(F)F)c1)C1CCN(c2ncc(C(F)(F)F)cc2Cl)CC1	bCat KO growth 4.0, PTEN del growth 2.1 (no result: H69AR growth 86K, HUVEC inhibit, Lung fibro prol)
Cc1cc(C(=O)c2ccc(C(C)(C)C)cc2)c(NC(=O)CCl)s1	bCat KO growth 1.1, PTEN del growth 1.3 (no result: H69AR growth 86K, HUVEC inhibit, Lung fibro prol)
O=C(COC(=O)CC1CCCC1)Nc1cc2c(cc1Cl)C(=O)c1ccccc1C2=O	H69AR growth 86K 19
CCc1cc2ccc(C)cc2nc1SCC(=O)N1CCN(C(=O)c2ccco2)CC1	H69AR growth 86K 36
COC(=O)[C@@]1(Cc2ccc(OC)cc2)[C@@H]2C(=CC(=O)[C@H]2CC(=O)C(=O)N(C)C)CN1C(=O)c1ccccc1	bCat KO growth 2.2, PTEN del growth 2.5 (no result: H69AR growth 86K, HUVEC inhibit, Lung fibro prol)
COc1cc(NC(=O)CSc2nc3ccccc3c(=O)n2C)ccc1NC(=O)c1ccco1	H69AR growth 86K 24
CCN(CC)S(=O)(=O)c1ccc(N/N=C/c2cc(OC)c(OC)cc2OC)nc1	none (no result: H69AR growth 86K, HUVEC inhibit, Lung fibro prol)
COc1ccc(NC(=O)/C(C#N)=C\c2cc(C)n(-c3ccc(Oc4ccc([N+](=O)[O-])cn4)cc3)c2C)cc1	H69AR growth 86K 33
C=C1C(=O)C=C2CN(C(=O)c3ccccc3)[C@@](Cc3ccc(F)cc3)(C(=O)OC)[C@@H]12	bCat KO growth 0.9, PTEN del growth 1.0 (no result: H69AR growth 86K, HUVEC inhibit, Lung fibro prol)
